The nature of series [1]: Therapeutic index, ratio of CC50 for human HuH7 cells to EC50 for HCV infected in human HuH7-luc/neo cells. Format: toxicity, cell-based. To be noted: HuH7 cells (CC50) and HCV-infected HuH7-luc/neo cells (EC50).
Series [2] has as its target T1, Histone deacetylase 8 (Homo sapiens) (UniProt Q9BY41).
T1 sequence (whole entry): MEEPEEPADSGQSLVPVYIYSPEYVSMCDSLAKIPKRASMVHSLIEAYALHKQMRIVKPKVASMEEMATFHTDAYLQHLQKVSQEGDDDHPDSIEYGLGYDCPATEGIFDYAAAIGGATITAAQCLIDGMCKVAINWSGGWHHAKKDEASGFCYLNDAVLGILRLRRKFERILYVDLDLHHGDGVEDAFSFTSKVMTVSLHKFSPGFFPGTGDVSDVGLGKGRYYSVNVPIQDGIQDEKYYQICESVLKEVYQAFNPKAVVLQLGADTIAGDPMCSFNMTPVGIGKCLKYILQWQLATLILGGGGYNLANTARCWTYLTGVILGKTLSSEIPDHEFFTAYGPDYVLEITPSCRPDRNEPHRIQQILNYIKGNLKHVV
As to the kind of experiment: Inhibition of HDAC8 in human HuH7-luc/neo cells assessed as ratio of SMC3K105/106ac content to the content of unmodified SMC3 at 3 uM incubated for 24 hrs by Western blot analysis relative to control. Type of series: cell-based. A digest of the protocol:
(§1)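 Huh7-luc/neo cells were dosed after 24 h at 40-50% monolayer and exposed to compound for 24 h at 37 °C in 5% CO2. For α-tubulin and SMC3, cells were PBS-washed and lysed. Histone H3 was acid-extracted: TEB buffer with 0.5% Triton X-100, then 0.2 M HCl overnight at 4 °C, then neutralized. Western blots were blocked in 5% milk/PBST with overnight primary antibody at 4 °C. Values are acetylated/total normalized ratios versus control.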
(In western blotting, separated proteins are transferred to a membrane and probed.)

For series [3], the target named is T2, Histone deacetylase 1/2/3 (Homo sapiens) (UniProt Q13547+O15379+Q92769). Kind of series: Inhibition of HDAC1/2/3 in human HuH7-luc/neo cells assessed as ratio of H3K9/14ac content to the content of unmodified histone H3 at 3 uM incubated for 24 hrs by Western blot analysis relative to control. Type of series: cell-based. Put shortly: as §1
Series [4] deals with T3, Protein deacetylase HDAC6 (Homo sapiens) (UniProt Q9UBN7).
T3 sequence (whole entry): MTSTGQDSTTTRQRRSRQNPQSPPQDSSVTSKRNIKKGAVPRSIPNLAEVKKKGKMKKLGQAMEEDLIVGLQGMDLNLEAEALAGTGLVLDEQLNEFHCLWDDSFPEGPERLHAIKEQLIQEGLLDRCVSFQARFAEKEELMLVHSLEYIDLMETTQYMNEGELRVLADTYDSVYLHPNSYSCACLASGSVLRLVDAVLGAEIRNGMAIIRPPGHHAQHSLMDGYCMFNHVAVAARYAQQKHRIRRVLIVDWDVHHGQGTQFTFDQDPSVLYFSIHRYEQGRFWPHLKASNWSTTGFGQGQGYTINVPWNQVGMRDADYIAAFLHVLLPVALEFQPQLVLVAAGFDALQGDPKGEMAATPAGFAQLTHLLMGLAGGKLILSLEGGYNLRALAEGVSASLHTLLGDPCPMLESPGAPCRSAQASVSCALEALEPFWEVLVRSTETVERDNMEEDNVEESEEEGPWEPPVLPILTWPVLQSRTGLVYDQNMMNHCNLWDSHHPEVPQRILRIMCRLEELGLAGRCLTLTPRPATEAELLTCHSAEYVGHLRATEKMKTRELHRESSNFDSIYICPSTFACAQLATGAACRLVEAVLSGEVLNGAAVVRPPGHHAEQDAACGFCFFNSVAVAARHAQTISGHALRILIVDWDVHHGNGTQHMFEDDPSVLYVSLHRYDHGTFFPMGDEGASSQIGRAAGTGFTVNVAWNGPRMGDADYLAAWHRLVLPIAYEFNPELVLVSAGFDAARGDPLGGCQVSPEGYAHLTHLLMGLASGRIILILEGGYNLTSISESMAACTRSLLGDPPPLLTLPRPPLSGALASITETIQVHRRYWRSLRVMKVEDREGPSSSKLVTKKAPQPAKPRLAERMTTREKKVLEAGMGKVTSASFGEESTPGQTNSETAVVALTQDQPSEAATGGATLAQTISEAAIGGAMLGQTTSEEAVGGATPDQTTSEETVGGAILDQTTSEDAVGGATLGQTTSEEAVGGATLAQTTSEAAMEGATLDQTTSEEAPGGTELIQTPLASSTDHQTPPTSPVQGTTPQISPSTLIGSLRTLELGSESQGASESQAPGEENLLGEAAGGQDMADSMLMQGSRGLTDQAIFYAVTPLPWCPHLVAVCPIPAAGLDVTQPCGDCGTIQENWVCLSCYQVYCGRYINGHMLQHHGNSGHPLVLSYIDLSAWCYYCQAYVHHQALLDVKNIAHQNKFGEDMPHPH
As to the kind of experiment: Inhibition of HDAC6 in human HuH7-luc/neo cells assessed as ratio of alphaTubK40ac content to the content of unmodified alpha-tubulin at 3 uM incubated for 24 hrs by Western blot analysis relative to control. Format: cell-based. Put shortly: as §1

A further series has as its system Hepatitis C virus. As to the kind of experiment: Antiviral activity against HCV infected in human HuH7-luc/neo cells assessed as inhibition of viral replicon propagation incubated for 3 days by luciferase reporter gene assay. Type of series: functional, organism-based, Hepacivirus hominis. To be noted: 72 h. Put shortly: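 Huh7-luc/neo cells carrying a full-length HCV replicon with a luciferase gene. Cells were reseeded without G418 and dosed at 30-40% monolayer (48 h) over a range of concentrations. Incubation was 72 h at 37 °C in 5% CO2. Cells were then PBS-washed and lysed, and luciferase chemiluminescence was read. EC50 is the mean and standard deviation of at least four independent experiments.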

In series [5] the target is T2, Histone deacetylase 1/2/3 (Homo sapiens). As to the kind of experiment: Inhibition of HDAC1/2/3 in human HuH7-luc/neo cells assessed as ratio of H3K9/14ac content to the content of unmodified histone H3 at 0.3 uM incubated for 24 hrs by Western blot analysis relative to control. Format: cell-based. Put shortly: as §1
Series [6] shares this target. As to the kind of experiment: Inhibition of HDAC1/2/3 in human HuH7-luc/neo cells assessed as ratio of H3K9/14ac content to the content of unmodified histone H3 at 1 uM incubated for 24 hrs by Western blot analysis relative to control. Format: cell-based. Put shortly: as §1
In series [7] the target is T3, Protein deacetylase HDAC6 (Homo sapiens). As to the kind of experiment: Inhibition of HDAC6 in human HuH7-luc/neo cells assessed as ratio of alphaTubK40ac content to the content of unmodified alpha-tubulin at 0.3 uM incubated for 24 hrs by Western blot analysis relative to control. Format: cell-based. A digest of the protocol:
as §1

Series [8] in a line: Cytotoxicity against human HuH7 cells assessed as reduction in cell viability incubated for 3 days by MTT assay. Format: cell-based, Huh-7. Put shortly: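 Huh7 cells were reseeded and dosed over a range of concentrations after 24 h (30-40% monolayer). Incubation was three days at 37 °C in 5% CO2, and viability was read by MTT. CC50 is the mean and standard deviation of at least six independent experiments.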
On the technique in general: Tetrazolium assays rely on reduction of a dye to a coloured formazan, in cell work by metabolically active cells.

Series [9] concerns the target T3, Protein deacetylase HDAC6 (Homo sapiens). Kind of series: Inhibition of HDAC6 in human HuH7-luc/neo cells assessed as ratio of alphaTubK40ac content to the content of unmodified alpha-tubulin at 1 uM incubated for 24 hrs by Western blot analysis relative to control. Type of series: cell-based. Put shortly: as §1
The target in series [10] is T1, Histone deacetylase 8 (Homo sapiens). Kind of series: Inhibition of HDAC8 in human HuH7-luc/neo cells assessed as ratio of SMC3K105/106ac content to the content of unmodified SMC3 at 10 uM incubated for 24 hrs by Western blot analysis relative to control. Format: cell-based. A digest of the protocol: as §1

The structures appear in SMILES notation. pEC50: −log10 of the molar value.

Regarding `O=C(/C=C/c1ccc(OCCc2ccccc2)cc1)NO`, in series [1], the selectivity ratio came to 120. Moreover, the fold change (FC) was found to be 0.52 in series [2]; 9.6 in [3]; 2.55 in [4]; 4.3 in series [5]; 9 in series [6]; 0.52 in series [7]. Further, the fold change (FC) in [9] is 0.5; in series [10] it was 0.41. The pEC50 – broadly, the negative decadic logarithm of the EC50, by convention in mol/L – with Hepatitis C virus was 6.89. The CC50 (usually the concentration at which the toxic effect on the cells reaches its halfway point) at 72 h in [8] amounted to 16 µM.
Regarding `COc1ccccc1/C=C/C(=O)NO`, the selectivity ratio in [1] amounted to 27. Further, the fold change (FC) in series [3] came to 1.56; in series [4], 1.45; in series [6] it was 1.16; in [9] it was 0.75. Also, the pEC50 with Hepatitis C virus is 5.96. In [8], the CC50 at 72 h came to 30 µM.
As to `O=C(/C=C/c1ccc(Oc2ccccc2)cc1)NO`, the selectivity ratio in series [1] was 370. Moreover, the fold change (FC) in series [2] was found to be 0.83; in [3], 2.58; in series [4], 2.58; in [5] it was 1.53; in [6], 1.69; in [7] it was 2.09. Also, the fold change (FC) in series [9] worked out at 2.22; in series [10], 0.73. In addition, the pEC50 in the series on Hepatitis C virus was 7.27. For the same molecule, the CC50 at 72 h in [8] turned out to be 20 µM.
As for `COc1ccc(/C=C/C(=O)NO)cc1`, the selectivity ratio in series [1] came to 27. The fold change (FC) in series [3] was found to be 1.85; in [4], 5.1; in [6], 1.35; in series [7], 0.55; in series [9], 3.57. The pEC50 with Hepatitis C virus is 6.25. The CC50 at 72 h in series [8] was 15 µM.
Take `COc1cccc(/C=C/C(=O)NO)c1`: the selectivity ratio in [1] stood at 30. The fold change (FC) worked out at 1.69 in series [3], 3.3 in series [4], 1.45 in series [6] and 2.13 in series [9]. Moreover, the pEC50 in the series on Hepatitis C virus is 6.24. Moreover, in [8], the CC50 at 72 h was determined as 17 µM.
On to `O=C(/C=C/c1ccc(OCc2ccccc2)cc1)NO`, for which the selectivity ratio in series [1] is 240. Also, the fold change (FC) is 0.93 in series [2]; 4.83 in [3]; 8.86 in [4]; 4.23 in series [6]; 1.63 in [7]; 4.92 in [9]. Besides, in series [10], the fold change (FC) came out at 0.67. Also, the pEC50 in the series with Hepatitis C virus was 7.38. Moreover, the CC50 at 72 h in series [8] was 9.9 µM.
On to `O=C(/C=C/c1cccc(OCc2ccccc2)c1)NO`, for which, in series [1], the selectivity ratio came to 37. For the same molecule, the fold change (FC) is 0.82 in [2]; 14.1 in series [3]; 10.6 in series [4]; 8.42 in series [6]; 7.34 in series [9]; 0.83 in [10]. The pEC50 in the series with Hepatitis C virus is 6.74. The CC50 at 72 h in series [8] came to 6.6 µM.
Consider `O=C(/C=C/c1cccc(OCCc2ccccc2)c1)NO`, for which the selectivity ratio in [1] worked out at 41. The fold change (FC) in series [2] is 0.7; in series [3], 11.2; in [4], 4.34; in series [6], 8.55; in series [9], 3.53; in series [10], 0.58. Also, the pEC50 in the series on Hepatitis C virus is 6.52. For the same molecule, in series [8], the CC50 at 72 h was determined as 12 µM.
Regarding `O=C(/C=C/c1cccc(OCCOc2ccccc2)c1)NO`, the selectivity ratio in series [1] was 55. Also, the fold change (FC) came to 0.89 in series [2]; 20.2 in [3]; 7.72 in series [4]; 7.5 in series [6]; 3.33 in [9]; 1.44 in series [10]. For the same molecule, the pEC50 with Hepatitis C virus is 6.96. Also, in [8], the CC50 at 72 h was 6 µM.

The record behind these values is ChEMBL document CHEMBL4311979, “Structural isomers of cinnamic hydroxamic acids block HCV replication via different mechanisms” (Eur J Med Chem, 2019).
